Screening data: PubChem BioAssay, Johns Hopkins Ion Channel Center
MrgX1 ag: activates human MrgX1 receptor signaling; Q96LB2; actives 0.44% (n = 310,000); B-score at 10 µM; AID 588627; MrgX1-HEK293 cells, Fluo-4 calcium fluorescence, agonist mode; hits give high values;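 active = calcium response B-score plate-corrected fluorescence ratio at least 3 library SD, with starting fluorescence B-score inside 5 SD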
Target sequence (Q96LB2 whole entry, looked up): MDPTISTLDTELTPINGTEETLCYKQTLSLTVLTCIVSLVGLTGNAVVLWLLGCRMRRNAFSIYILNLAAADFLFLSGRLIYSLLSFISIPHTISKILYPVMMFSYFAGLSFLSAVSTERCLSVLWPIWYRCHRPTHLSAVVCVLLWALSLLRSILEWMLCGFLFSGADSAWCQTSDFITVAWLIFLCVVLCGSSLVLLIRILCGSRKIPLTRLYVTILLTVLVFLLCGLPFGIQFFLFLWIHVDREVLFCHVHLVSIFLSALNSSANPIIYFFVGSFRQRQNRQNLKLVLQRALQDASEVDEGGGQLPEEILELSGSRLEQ
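Test system: Stable human MrgX1 HEK293 cell line | Schedule: Overnight plating before 1 h dye loading | Read-out basis: Baseline-normalised fluorescence change ratio, B-scored | Detection: Kinetic calcium dye fluorescence, Fluo-4 NW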
RGS4 act: potentiators or activators of RGS4. HEK293 M3R/inducible RGS4, carbachol calcium flux Fluo4; hits give low values. B-score at 10 µM. actives 0.92% (n = 310,000);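 active = B-score of the integrated calcium signal more than 4 SD below the library mean, with starting fluorescence not abnormally high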;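 note: negative B-score means reduced calcium response which marks RGS4 activation or potentiation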
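Material: Inducible-RGS4 HEK293 cells carrying M3 receptor; also added: carbachol at ECmax as muscarinic agonist stimulus; incubation: compound preincubation 20 min at room temperature before agonist; signal: Fluo4-AM (2 µM) calcium-flux fluorescence, kinetic read; measure: integrated calcium ratio converted to B score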
MrgX1 PAM: human MrgX1 positive allosteric modulation, primary screen. MrgX1-HEK293, Fluo-4 calcium flux, FDSS; hits give high values. B-score at 10 µM. actives 0.63% (n = 310,000);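 active = plate-corrected calcium response at least 3 library SD above typical, normal starting fluorescence, not activating the receptor alone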;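 note: compound read alongside a low EC10 to EC30 dose of BAM8-22 agonist; peak minus trough fluorescence over baseline measured at the second addition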
MrgX1 antag: blocks BAM8-22 activation of human MrgX1 receptor; Q96LB2; B-score at 10 µM; MRGX1-HEK293 calcium flux, Fluo-4, BAM8-22 antagonism; hits give low values; actives 1.3% (n = 310,000);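 active = calcium-response B-score plate-corrected more than 3 library SD below zero, starting fluorescence within 5 deviations, no agonist response on first addition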;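 note: peak minus trough fluorescence over baseline after final BAM8-22 challenge near maximal dose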
RGS4 block: inhibitors of human RGS4; P49798; HEK293 M3R/RGS4 inducible, Fluo-4 calcium flux; hits give high values; triggered by carbachol at its EC20; B-score at 10 µM; actives 0.45% (n = 310,000); AID 463165;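 active = B-score, a plate-corrected calcium signal, over three deviations above library mean, with baseline fluorescence within five deviations of library mean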;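 note: RGS4 expression induced by doxycycline in cells with stable M3 receptor; B-score is computed from the integrated fluorescence ratio over baseline after carbachol; higher B-score means a larger calcium signal and so more RGS4 inhibition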
Target sequence (P49798 whole entry, looked up): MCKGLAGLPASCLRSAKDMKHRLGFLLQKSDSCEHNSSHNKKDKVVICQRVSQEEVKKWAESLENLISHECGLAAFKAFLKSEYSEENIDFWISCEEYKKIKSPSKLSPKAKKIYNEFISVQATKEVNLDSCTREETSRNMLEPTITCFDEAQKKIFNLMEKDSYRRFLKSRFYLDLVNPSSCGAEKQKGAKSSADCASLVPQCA
* marks the source's active call; other numbers are inactive results; i = inactive; x = not tested or not shown. Only some compounds are listed: those with a hit (about 3.5% of all), similar ones and a draw of the others.

SMILES | MrgX1 ag | RGS4 act | MrgX1 PAM | MrgX1 antag | RGS4 block
Cc1nc(NS(=O)(=O)c2ccccc2)sc1C(C)(C)C | i | i | i | i | i
Clc1cccc(CNc2nc(-c3cccnc3)nc3ccccc23)c1 | x | -9.2* | x | x | i
Fc1ccc(CNc2nc(-c3cccnc3)nc3ccccc23)cc1 | 35* | -7.1* | i | i | i
CCCCNC(=S)N(C)/N=C/c1sc(N2CCCCC2)nc1-c1cccs1 | i | i | i | -8.7* | i
CC(C)=CC(=O)OCC(=O)Nc1cccc([N+](=O)[O-])c1 | i | i | i | -8.6* | i
COC(=O)c1c(NC(=O)CSc2nnc(-c3ccco3)n2C)sc(C)c1C | i | i | i | i | i
COCCNC(=O)CS(=O)Cc1nc(-c2ccccc2C)oc1C (stereo unspecified) | i | i | i | -5.3* | i
CC1(c2nnc(-c3ccc(Cl)cc3)o2)CC(c2c(Cl)cccc2Cl)=NO1 (stereo unspecified) | i | -9.2* | i | i | i
Brc1cccc(-c2nc3cccnc3nc2-c2cccc(Br)c2)c1 | i | -7* | i | i | i
CCCCc1cc(=O)oc2cc(C)cc(OCC(=O)NC(Cc3ccc(Cl)cc3)C(=O)O)c12 (stereo unspecified) | i | -8.4* | i | i | i
Cc1ccc(/C(O)=C2/C(=O)C(=O)N(c3ccccn3)C2c2ccc([N+](=O)[O-])cc2)cc1 (stereo unspecified) | i | i | i | -4.8* | i
O=C(O)C(Cc1ccccc1)N1C(=O)/C(=C/c2ccccc2)SC1=S (stereo unspecified) | i | i | i | i | i
CCOC(=O)c1nc(NNC(=O)c2ccc([N+](=O)[O-])cc2)sc1C | i | i | i | i | i
O=[N+]([O-])c1ccc(Cl)c2c1C1C=CCC1C(c1ccccn1)N2 (stereo unspecified) | i | i | i | -5.6* | i
Cc1ccc(NC(=O)COC(=O)/C=C/c2c(C)nn(-c3ccc(F)cc3)c2Cl)cc1F | i | i | i | -5.4* | i
COc1ccc2[nH]c(C)cc(=O)c2c1 | i | i | i | i | i
Cc1cc(NC(=O)c2c([N+](=O)[O-])c(C)nn2C)no1 | i | i | i | -5* | i
COc1ccc(-c2csc3ncnc(N4CCN(S(=O)(=O)c5ccc(C)cc5)CC4)c23)cc1 | i | -7.5* | i | i | i
Cc1ccc(/C=C2\CCC3=C2OC(N)=C(C#N)C3c2ccc(C)cc2)cc1 (stereo unspecified) | 73* | i | i | i | i
Cc1cc(C(=O)NNC(=O)c2cccs2)nn1C(C)(C)C | i | i | i | -7.2* | i
O=C(Nc1cccnc1)c1cn(-c2ccccc2)nc1-c1cccs1 | i | i | i | i | i
Cc1cccc(C)c1OCC(=O)NNC(=S)NC(=O)C1CC1 | 63* | i | i | i | i
N=C(N)SCc1ccc(O)c([N+](=O)[O-])c1 | i | i | i | i | i
Cn1nc(C(=O)NCCOc2ccccc2)c2ccccc2c1=O | i | i | 10* | i | i
CC1(C)CC(=O)C(C2C3=C(CC(C)(C)CC3=O)Oc3c(Br)cc(Br)cc32)=C(O)C1 (stereo unspecified) | 52* | i | i | i | i
SMILES | MrgX1 ag | RGS4 act | MrgX1 PAM | MrgX1 antag | RGS4 block
CN(C)CCNC(=S)Nc1ccc(F)c(F)c1F | i | i | i | i | i
COc1cc(/C=N/NC(=O)Cc2ccc(Br)cc2)cc(OC)c1O | i | i | 7.5* | i | i
Cc1ccc(OCc2cc(C(=O)N(C)CCc3nc4ccccc4[nH]3)no2)cc1C | x | i | x | x | i
CN(c1cccc(NC(=O)Nc2cccc(Cl)c2)c1)S(C)(=O)=O | i | i | i | -5.2* | i
CC(C)CCC(CC(C)O)c1n[nH]c(=S)n1-c1ccccc1 (stereo unspecified) | i | i | i | -4.9* | i
CCOc1ccc(Br)cc1S(=O)(=O)Nc1cccnc1 | i | i | i | i | i
CCCc1nc2ccccc2c(=O)n1-c1ccc(C(=O)OCC)cc1 | i | i | i | i | i
O=C(C[n+]1cc(-c2ccc(F)cc2)n2c1CCC2)N1c2ccccc2Sc2ccccc21 | i | -9.7* | i | i | i
CCOC(=O)/C(C#N)=C(C)/C=C1\Sc2ccccc2N1CC | i | i | i | -5.4* | i
CCOC(=O)C1=C(C)Nc2nc(SCC)nn2C1c1ccc(OC)cc1 (stereo unspecified) | i | i | i | i | i
c1coc(-c2nc3nc4ccccc4nc3n2CC2CCCO2)c1 (stereo unspecified) | i | i | i | i | i
Cc1ccccc1S(=O)(=O)Cc1ccc(C(=O)N2CCN(c3cccc(C)c3C)CC2)o1 | i | -7.2* | i | i | i
CN(C)C(/C=C/Nc1ccc(F)cc1)=C(C#N)C#N | i | i | i | i | i
NS(=O)(=O)c1ccc(CCNC(=O)C(=O)c2cn(CC(=O)N3CCOCC3)c3ccccc23)cc1 | i | i | i | i | i
Cc1nn2c3c(cnc2c1-c1ccccc1)C(=O)CC(c1ccco1)C3 (stereo unspecified) | i | i | i | i | i
CCOC(=O)C1(CCc2ccccc2)CCN(Cc2ccc(C(=O)OC)cc2)CC1 | i | i | i | i | i
Cc1ccc(NC(=O)CCCc2ccccc2)c([N+](=O)[O-])c1 | i | i | i | i | i
CN(CC(=O)NCCc1ccc(Cl)cc1)S(=O)(=O)c1cccs1 | i | i | i | i | i
COc1ccc(C(C(=O)NC2CCCC2)N(CCO)C(=O)Cn2nnc(-c3ccc(C)o3)n2)cc1OC (stereo unspecified) | i | i | i | i | i
CC(=O)Nc1cccc(C(=O)OCC(=O)N2CCC(c3ccccc3)=N2)c1 | i | i | i | i | i
COCC(=O)N(Cc1cc2ccc(C)cc2[nH]c1=O)c1ccc(C)cc1C | i | i | i | i | i
